Results gathered from unrelated publications.
Target: D(3) dopamine receptor (DRD3, Homo sapiens, UniProt P35462)

Structure (SMILES)	assay	conditions	inhibition [%]
COc1ccc(S(=O)(=O)N2CCCCC2)cc1C	ligand displacement, radioligand	10 µM	< 30
c1ccc(C2(N3CCCCC3)CCCCC2)cc1	enzyme activity, inhibitor	10 µM	-9.9
CN(CCN1CCC(OC(=O)Nc2ccccc2-c2ccccc2)CC1)C(=O)c1ccc(CN2CCC(C(N)=O)CC2)cc1	ligand displacement, radioligand	1 µM	-4
COc1ccc(C(=O)NCc2cc(C(C)C)no2)cc1OC1CCN(C)CC1	ligand displacement, radioligand	10 µM	15
Cc1c(N2CCNCC2)nc2ccc(Br)cc2c1C(=O)NC[C@H](CCC(=O)O)c1ccccc1Cl	ligand displacement	10 µM	3.81
CC(C)Cn1cnc2c(N)nc3ccccc3c21	ligand displacement, radioligand	10 µM	18
CC(C)N1CCC[C@H]1CNC(=O)c1cn(C2CCCC2)c(=O)c2c1c1ccccc1n2C	ligand displacement, radioligand	10 µM	26
O=C(Nc1cccnn1)N1CCN([C@@H]2CCOc3cc(C(F)(F)F)ccc32)CC1	cell-free assay	20 µM	9
C[C@H](C(=O)N[C@H]1COc2ccccc2[C@@H]1S(C)(=O)=O)c1ccc(F)cc1	cell-free assay	10 µM	6
CCc1ccc(OCC(=O)N2CCN(Cc3ccc4c(c3)OCO4)CC2)c(Br)c1	enzyme activity, inhibitor	10 µM	-4.8
COCc1c(-c2cc3cc(C)cc(OC)c3s2)c2c(N)ncnn2c1CN1CCNC(=O)C1	ligand displacement, radioligand	10 µM	29
N#CC1(c2ccccn2)CCN(Cc2cc(C(=O)O)c(=O)n3ccccc23)CC1	cell-free assay	10 µM	-7.39
c1ccc(C(NCCNC(c2ccccc2)c2ccccc2)c2ccccc2)cc1	cell-free assay	10 µM	77
